pKi: −log10 of the molar value. Values after ≈ are worked out from the molar mass of the structure shown.
What was measured:
[1] = Specificity Index, Ki for human thymidylate synthase/Ki for Escherichia coli thymidylate synthase
[2] = Specificity Index, Ki for human thymidylate synthase/Ki for Cryptococcus neoformans thymidylate synthase
Outline: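 Specificity index is Ki of hTS divided by Ki of the pathogen TS (LcTS, EcTS or CnTS). Each enzyme was purified to >95% and assayed spectrophotometrically at 340 nm, 20 °C. Buffer was TES 50 mM pH 7.4 with MgCl2, formaldehyde, EDTA and 2-mercaptoethanol, plus dUMP 100 µM, mTHF 140 µM and enzyme 0.07 µM.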

Thymidylate synthase [3] = target: Thymidylate synthase (Homo sapiens, UniProt P04818); test: Inhibition of human thymidylate synthase
Thymidylate synthase [4] = target: Thymidylate synthase (Escherichia coli, UniProt C3SWJ7); test: Inhibition of Escherichia coli thymidylate synthase
Homo sapiens = species on record: Homo sapiens; test: Selectivity Index, Ki for human dihydrofolate reductase/Ki for human thymidylate synthase
Thymidylate synthase [5] = target: T1, Thymidylate synthase (Cryptococcus neoformans var. neoformans B-3501A, UniProt P0CS13); test: Inhibition of Cryptococcus neoformans thymidylate synthase
T1 sequence (P0CS13 whole entry): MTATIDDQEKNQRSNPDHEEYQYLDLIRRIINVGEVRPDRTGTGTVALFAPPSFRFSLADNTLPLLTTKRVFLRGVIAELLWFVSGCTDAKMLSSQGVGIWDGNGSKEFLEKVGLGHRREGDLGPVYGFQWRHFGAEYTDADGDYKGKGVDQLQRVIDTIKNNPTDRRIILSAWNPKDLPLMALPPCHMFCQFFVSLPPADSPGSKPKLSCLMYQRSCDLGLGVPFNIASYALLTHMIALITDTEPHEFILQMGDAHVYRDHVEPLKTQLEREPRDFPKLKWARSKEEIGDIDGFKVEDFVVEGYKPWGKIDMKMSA

Thymidylate synthase [6] = target: T2, Thymidylate synthase (Lactobacillus casei, UniProt P00469); test: Inhibition of Lactobacillus casei thymidylate synthase; design: species or system Lacticaseibacillus casei
T2 sequence (P00469 whole entry): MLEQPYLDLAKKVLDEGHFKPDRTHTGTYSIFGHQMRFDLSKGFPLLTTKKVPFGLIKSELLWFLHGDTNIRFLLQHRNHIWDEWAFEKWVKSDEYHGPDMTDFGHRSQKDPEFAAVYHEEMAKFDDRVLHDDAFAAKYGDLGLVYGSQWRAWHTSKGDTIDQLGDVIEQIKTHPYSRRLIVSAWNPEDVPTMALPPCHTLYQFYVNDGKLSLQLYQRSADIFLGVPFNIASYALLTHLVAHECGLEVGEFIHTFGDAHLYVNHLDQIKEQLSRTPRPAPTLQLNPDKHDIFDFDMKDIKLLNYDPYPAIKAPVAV

[7] = Specificity Index, Ki for human thymidylate synthase/Ki for Lactobacillus casei thymidylate synthase
Dihydrofolate reductase = target: T3, Dihydrofolate reductase (Homo sapiens, UniProt P00374); test: Inhibition of human dihydrofolate reductase
T3 sequence (P00374 whole entry): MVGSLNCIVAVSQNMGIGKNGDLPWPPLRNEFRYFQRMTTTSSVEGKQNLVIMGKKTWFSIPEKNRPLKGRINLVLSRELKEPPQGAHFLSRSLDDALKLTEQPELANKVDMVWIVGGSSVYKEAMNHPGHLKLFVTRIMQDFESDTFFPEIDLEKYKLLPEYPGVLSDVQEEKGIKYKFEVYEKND
Outline: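 Purified human DHFR assayed spectrophotometrically at 25 °C by the fall in A340 on DHF reduction. Ki from steady-state kinetics.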

Citrobacter = test: Antibacterial activity against Citrobacter 224; type: functional
Outline: (§1)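 Wild-type strain panel (18 Gram-positive and Gram-negative strains). Bacteria grown in Mueller-Hinton broth at 37 °C for 24 h. Exponentially growing cultures diluted in sterile liquid medium to a final inoculum of about 1 × 10⁴ CFU/mL, then exposed to increasing compound concentrations. MIC taken as the lowest concentration with no evident bacterial growth.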

Escherichia coli [8] = test: Antibacterial activity against Escherichia coli 256; type: functional; outline: as §1
Listeria monocytogenes [9] = test: Antibacterial activity against Listeria monocytogenes 8; type: functional; outline: as §1
Listeria monocytogenes [10] = test: Antibacterial activity against Listeria monocytogenes ATCC 4428; type: functional; outline: as §1
Listeria monocytogenes [11] = test: Antibacterial activity against Listeria monocytogenes 6; type: functional; outline: as §1
Streptococcus = test: Antibacterial activity against Streptococcus 42; type: functional; outline: as §1
[12] = tested on: Staphylococcus saprophyticus; test: Antibacterial activity against Staphylococcus saprophyticus ATCC 15305; type: functional; outline: as §1
Staphylococcus aureus [13] = test: Antibacterial activity against Staphylococcus aureus 343; type: functional; outline: as §1
[14] = tested on: Staphylococcus haemolyticus; test: Antibacterial activity against Staphylococcus haemolyticus ATCC 2997; type: functional; outline: as §1
Staphylococcus aureus [15] = test: Antibacterial activity against Staphylococcus aureus K28; type: functional; outline: as §1
Listeria monocytogenes [16] = test: Antibacterial activity against Listeria monocytogenes 7; type: functional; outline: as §1
Staphylococcus aureus [17] = test: Antibacterial activity against Staphylococcus aureus ATCC 29213; type: functional; outline: as §1
Listeria monocytogenes [18] = test: Antibacterial activity against Listeria monocytogenes 4; type: functional; outline: as §1
Listeria monocytogenes [19] = test: Antibacterial activity against Listeria monocytogenes 3; type: functional; outline: as §1
Enterococcus faecalis = test: Antibacterial activity against Enterococcus faecalis ATCCC29212; type: functional; outline: as §1
Listeria monocytogenes [20] = test: Antibacterial activity against Listeria monocytogenes 5; type: functional; outline: as §1
Escherichia coli [21] = test: Antibacterial activity against Escherichia coli 292; type: functional; outline: as §1
Staphylococcus aureus [22] = test: Antibacterial activity against Staphylococcus aureus 341; type: functional; outline: as §1

Thymidylate synthase (Homo sapiens, UniProt P04818), sequence (P04818 whole entry): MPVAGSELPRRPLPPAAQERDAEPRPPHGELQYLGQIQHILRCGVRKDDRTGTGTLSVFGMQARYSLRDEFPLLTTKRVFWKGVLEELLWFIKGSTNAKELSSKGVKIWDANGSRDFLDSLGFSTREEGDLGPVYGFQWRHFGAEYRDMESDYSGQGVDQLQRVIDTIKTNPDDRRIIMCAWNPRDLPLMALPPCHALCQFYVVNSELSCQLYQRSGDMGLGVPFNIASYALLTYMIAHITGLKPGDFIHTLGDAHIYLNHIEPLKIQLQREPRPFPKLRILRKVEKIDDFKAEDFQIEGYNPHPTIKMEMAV
Thymidylate synthase (Escherichia coli, UniProt C3SWJ7), sequence (C3SWJ7 whole entry): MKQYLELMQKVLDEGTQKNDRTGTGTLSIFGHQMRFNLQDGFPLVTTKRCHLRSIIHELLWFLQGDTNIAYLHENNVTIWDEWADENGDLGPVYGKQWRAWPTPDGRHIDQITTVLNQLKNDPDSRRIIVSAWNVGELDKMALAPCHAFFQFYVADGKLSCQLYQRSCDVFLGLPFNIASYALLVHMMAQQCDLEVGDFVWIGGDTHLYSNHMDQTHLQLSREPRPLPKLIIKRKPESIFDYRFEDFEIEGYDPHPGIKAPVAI

Row | SMILES | Ratio Ki [1] | Ratio Ki [2] | pKi (Thymidylate synthase [3]) | pKi (Thymidylate synthase [4]) | Selectivity index (Homo sapiens) | pKi (Thymidylate synthase [5]) | pKi (Thymidylate synthase [6]) | Ratio Ki [7] | pKi (Dihydrofolate reductase) | MIC (Citrobacter) | MIC (Escherichia coli [8]) | MIC (Listeria monocytogenes [9]) | MIC (Listeria monocytogenes [10]) | MIC (Listeria monocytogenes [11]) | MIC (Streptococcus) | MIC [12] | MIC (Staphylococcus aureus [13]) | MIC [14] | MIC (Staphylococcus aureus [15]) | MIC (Listeria monocytogenes [16]) | also measured
1 | O=C1OC(c2cc(Cl)c(O)c(Cl)c2)(c2cc(Cl)c(O)c(Cl)c2)c2cccc3cccc1c23 | 1 | 2 | 5.24 | 5.28 | 5 | 5.48 | 5.70 | 3 | 4.55 | – | – | – | – | – | – | – | – | – | – | – | –
2 | O=C1OC(c2ccc(O)c(Cl)c2)(c2ccc(O)c(Cl)c2)c2ccc3ccccc3c21 | – | – | – | – | – | 5.09 | – | – | – | – | – | – | – | – | – | – | – | – | – | – | –
3 | O=C1OC(c2ccc(O)c(F)c2)(c2ccc(O)c(F)c2)c2cccc3cccc1c23 | – | – | – | – | – | – | – | – | 4.38 | – | – | – | – | – | – | – | – | – | – | – | –
4 | O=C1OC(c2ccc(O)cc2)(c2ccc(O)c(Br)c2)c2cccc3cccc1c23 (centres undefined) | > 330 | > 25 | < 3.88 | 6.40 | < 0.02 | 5.28 | 6.00 | > 132 | 5.47 | > 50 µg/mL | > 50 µg/mL | 25 µg/mL (≈ 55.9 µM) | 10 µg/mL (≈ 22.4 µM) | 10 µg/mL (≈ 22.4 µM) | 10 µg/mL (≈ 22.4 µM) | 10 µg/mL (≈ 22.4 µM) | 10 µg/mL (≈ 22.4 µM) | 10 µg/mL (≈ 22.4 µM) | 25 µg/mL (≈ 55.9 µM) | 10 µg/mL (≈ 22.4 µM) | MIC (Staphylococcus aureus [17]): 10 µg/mL (≈ 22.4 µM); MIC (Listeria monocytogenes [18]): 10 µg/mL (≈ 22.4 µM); MIC (Listeria monocytogenes [19]): 10 µg/mL (≈ 22.4 µM); MIC (Enterococcus faecalis): 25 µg/mL (≈ 55.9 µM); MIC (Listeria monocytogenes [20]): 10 µg/mL (≈ 22.4 µM); MIC (Escherichia coli [21]): > 50 µg/mL; MIC (Staphylococcus aureus [22]): 25 µg/mL (≈ 55.9 µM)
5 | O=C1OC(c2ccc(O)c(I)c2)(c2ccc(O)c(I)c2)c2cccc3cccc1c23 | – | > 8 | < 3.88 | – | < 1 | 4.80 | 4.51 | > 4 | 4.03 | – | – | – | – | – | – | – | – | – | – | – | –
6 | Cc1cc(O)c(C(C)C)cc1C1(c2cc(C(C)C)c(O)cc2C)OC(=O)c2ccc3ccccc3c21 | – | – | – | – | – | – | – | – | 4.89 | – | – | – | – | – | – | – | – | – | – | – | –
7 | O=C1OC(c2ccc(O)cc2)(c2ccc(O)cc2)c2ccc3ccccc3c21 | – | – | – | – | – | 6.22 | – | – | 4.46 | – | – | – | – | – | – | – | – | – | – | – | –
8 | O=C1OC(c2ccc(O)c(Br)c2)(c2ccc(O)c(Br)c2)c2c1ccc1ccccc21 | > 147 | > 49 | – | 6.05 | < 0.2 | 5.57 | – | > 20 | 4.48 | – | – | – | – | – | – | – | – | – | – | – | –
9 | O=C(O)c1cn(C2CC2)c2cc(N3CCNCC3)c(F)cc2c1=O [CIPROFLOXACIN] | – | – | – | – | – | – | – | – | – | > 25 µg/mL | > 25 µg/mL | 1 µg/mL (≈ 3.02 µM) | 2.5 µg/mL (≈ 7.54 µM) | 2.5 µg/mL (≈ 7.54 µM) | > 5 µg/mL | 1 µg/mL (≈ 3.02 µM) | 0.5 µg/mL (≈ 1.51 µM) | 2.5 µg/mL (≈ 7.54 µM) | 0.5 µg/mL (≈ 1.51 µM) | 1 µg/mL (≈ 3.02 µM) | MIC (Staphylococcus aureus [17]): 0.5 µg/mL (≈ 1.51 µM); MIC (Listeria monocytogenes [18]): 1 µg/mL (≈ 3.02 µM); MIC (Listeria monocytogenes [19]): 2.5 µg/mL (≈ 7.54 µM); MIC (Enterococcus faecalis): 12.5 µg/mL (≈ 37.7 µM); MIC (Listeria monocytogenes [20]): 2.5 µg/mL (≈ 7.54 µM); MIC (Escherichia coli [21]): > 25 µg/mL; MIC (Staphylococcus aureus [22]): 1.2 µg/mL (≈ 3.62 µM)
10 | O=C1OC(c2ccc(O)cc2)(c2ccc(O)cc2)c2c1ccc1ccccc21 | > 30 | > 330 | < 3.88 | 5.36 | < 1 | 6.40 | – | > 12 | – | – | – | – | – | – | – | – | – | – | – | – | –
11 | O=C1OC(c2ccc(O)c(F)c2)(c2ccc(O)c(F)c2)c2ccc(Cl)c3cccc1c23 | > 223 | > 38 | – | 5.96 | < 0.05 | 5.19 | – | > 136 | 4.92 | > 50 µg/mL | > 50 µg/mL | 25 µg/mL (≈ 57 µM) | 10 µg/mL (≈ 22.8 µM) | 10 µg/mL (≈ 22.8 µM) | 10 µg/mL (≈ 22.8 µM) | 10 µg/mL (≈ 22.8 µM) | 10 µg/mL (≈ 22.8 µM) | 10 µg/mL (≈ 22.8 µM) | 10 µg/mL (≈ 22.8 µM) | 10 µg/mL (≈ 22.8 µM) | MIC (Staphylococcus aureus [17]): 10 µg/mL (≈ 22.8 µM); MIC (Listeria monocytogenes [18]): 10 µg/mL (≈ 22.8 µM); MIC (Listeria monocytogenes [19]): 10 µg/mL (≈ 22.8 µM); MIC (Enterococcus faecalis): 25 µg/mL (≈ 57 µM); MIC (Listeria monocytogenes [20]): 10 µg/mL (≈ 22.8 µM); MIC (Escherichia coli [21]): > 50 µg/mL; MIC (Staphylococcus aureus [22]): 10 µg/mL (≈ 22.8 µM)
12 | O=C1OC(c2ccc(O)c(I)c2)(c2ccc(O)c(I)c2)c2c1ccc1ccccc21 | > 163 | > 54 | < 3.61 | 5.82 | < 0.01 | 5.35 | 5.70 | > 123 | 5.41 | – | – | – | – | – | – | – | – | – | – | – | –
13 | O=C1OC(c2ccc(O)c(F)c2)(c2ccc(O)c(F)c2)c2ccc3ccccc3c21 | – | – | – | – | – | 5.46 | – | – | 3.96 | > 50 µg/mL | > 50 µg/mL | 25 µg/mL (≈ 61.8 µM) | 25 µg/mL (≈ 61.8 µM) | 25 µg/mL (≈ 61.8 µM) | 25 µg/mL (≈ 61.8 µM) | 25 µg/mL (≈ 61.8 µM) | 25 µg/mL (≈ 61.8 µM) | 25 µg/mL (≈ 61.8 µM) | 25 µg/mL (≈ 61.8 µM) | 25 µg/mL (≈ 61.8 µM) | MIC (Staphylococcus aureus [17]): 25 µg/mL (≈ 61.8 µM); MIC (Listeria monocytogenes [18]): 25 µg/mL (≈ 61.8 µM); MIC (Listeria monocytogenes [19]): 25 µg/mL (≈ 61.8 µM); MIC (Enterococcus faecalis): 25 µg/mL (≈ 61.8 µM); MIC (Listeria monocytogenes [20]): 25 µg/mL (≈ 61.8 µM); MIC (Escherichia coli [21]): > 50 µg/mL; MIC (Staphylococcus aureus [22]): 25 µg/mL (≈ 61.8 µM)

Source: ChEMBL document CHEMBL1137378, “Antibacterial agent discovery using thymidylate synthase biolibrary screening” (J Med Chem, 2006)
